ChEMBL document CHEMBL1154093, “New azoles with potent antifungal activity: design, synthesis and molecular docking” (2009)
Values after ≈ are worked out from the molar mass of the structure shown. Active and inactive are the calls of the source. The rule behind the calls is not given here.

Legend:
Trichophyton rubrum = experiment: Antifungal activity against Trichophyton rubrum after 7 days by serial dilution method; assay type: functional; settings: 168 h
Procedure, shortened: (§1)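 Dermatophytes (ATCC or clinical isolates) were tested by NCCLS serial dilution in RPMI 1640 with 0.165 M MOPS, incubated at 28 °C and read at 7 days. Compounds were taken up in DMSO and diluted in medium. MIC was the lowest concentration reducing turbidity by at least 80% relative to the drug-free growth control.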

Candida parapsilosis = experiment: Antifungal activity against Candida parapsilosis after 24 hrs by serial dilution method; assay type: functional, organism-based
Procedure, shortened: (§2)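 NCCLS broth microdilution in RPMI 1640 buffered with 0.165 M MOPS, with strains from ATCC or clinical isolates. Compounds were dissolved in DMSO and serially diluted in medium. Yeasts were incubated at 35 °C and read at 24 h for Candida or 72 h for C. neoformans. MIC was the lowest concentration giving ≥80% turbidity inhibition versus the growth control.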

Candida albicans [1] = experiment: Antifungal activity against Candida albicans after 24 hrs by serial dilution method; assay type: functional; procedure, shortened: as §2
Cryptococcus neoformans = experiment: Antifungal activity against Cryptococcus neoformans after 72 hrs by serial dilution method; assay type: functional; procedure, shortened: as §2
Candida tropicalis = experiment: Antifungal activity against Candida tropicalis after 24 hrs by serial dilution method; assay type: functional; procedure, shortened: as §2
Nannizzia gypsea = experiment: Antifungal activity against Microsporum gypseum after 7 days by serial dilution method; assay type: functional; settings: 168 h; procedure, shortened: as §1
Candida albicans [2] = experiment: Antifungal activity against multidrug-resistant Candida albicans after 24 hrs by serial dilution method; assay type: functional
Procedure, shortened: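 Broth serial dilution in 96-well plates per NCCLS recommendations; RPMI 1640 buffered with 0.165 M MOPS as medium. Compounds dissolved in DMSO, serially diluted in growth medium. Strains from ATCC or clinical isolates. Yeasts incubated at 35 °C, read at 24 h for Candida. MIC = lowest concentration giving turbidity at or below 80% inhibition versus growth control.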

Aspergillus fumigatus = experiment: Antifungal activity against Aspergillus fumigatus after 7 days by serial dilution method; assay type: functional; settings: 168 h
Procedure, shortened: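 Filamentous fungus (ATCC or clinical isolate) was tested by NCCLS microdilution in MOPS-buffered (0.165 M) RPMI 1640. Compounds were dissolved in DMSO and serially diluted in medium, and growth was scored at 7 days. MIC was the lowest concentration producing ≥80% inhibition of turbidity compared with the untreated control.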

| SMILES | MIC80 (Trichophyton rubrum) [µg/mL] | Activity (Candida parapsilosis) | MIC80 (Candida albicans [1]) [µg/mL] | MIC80 (Cryptococcus neoformans) [µg/mL] | MIC80 (Candida tropicalis) [µg/mL] | MIC80 (Nannizzia gypsea) [µg/mL] | MIC80 (Candida albicans [2]) [µg/mL] | MIC80 (Aspergillus fumigatus) [µg/mL] |
| --- | --- | --- | --- | --- | --- | --- | --- | --- |
| OC(CN1CCN(CCCOc2ccccc2)CC1)(Cn1cncn1)c1ccc(F)cc1F (racemic) | 0.25 (≈ 0.546 µM) | Active | 0.0156 (≈ 0.0341 µM) | 1 (≈ 2.19 µM) | 0.0625 (≈ 0.137 µM) | 4 (≈ 8.74 µM) | 64 (≈ 140 µM) | 32 (≈ 69.9 µM) |
| OC(CN1CCN(CCCOc2cccc(Br)c2)CC1)(Cn1cncn1)c1ccc(F)cc1F (racemic) | 0.0625 (≈ 0.117 µM) | Active | 0.0156 (≈ 0.0291 µM) | 0.25 (≈ 0.466 µM) | 0.0156 (≈ 0.0291 µM) | 0.25 (≈ 0.466 µM) | 16 (≈ 29.8 µM) | 4 (≈ 7.46 µM) |
| O=[N+]([O-])c1cccc(OCCCN2CCN(CC(O)(Cn3cncn3)c3ccc(F)cc3F)CC2)c1 (racemic) | 0.0625 (≈ 0.124 µM) | Active | 0.0625 (≈ 0.124 µM) | 0.25 (≈ 0.497 µM) | 0.0156 (≈ 0.031 µM) | 0.25 (≈ 0.497 µM) | 0.25 (≈ 0.497 µM) | 32 (≈ 63.7 µM) |
| OC(CN1CCN(CCCCCOc2ccccc2)CC1)(Cn1cncn1)c1ccc(F)cc1F (racemic) | 0.25 (≈ 0.515 µM) | Active | 0.0625 (≈ 0.129 µM) | 1 (≈ 2.06 µM) | 0.0625 (≈ 0.129 µM) | 4 (≈ 8.24 µM) | 4 (≈ 8.24 µM) | 32 (≈ 65.9 µM) |
| CC(C)(C)c1ccc(OCCCN2CCN(CC(O)(Cn3cncn3)c3ccc(F)cc3F)CC2)cc1 (racemic) | 0.0156 (≈ 0.0304 µM) | Active | 0.0156 (≈ 0.0304 µM) | 0.0625 (≈ 0.122 µM) | 0.0156 (≈ 0.0304 µM) | 0.0625 (≈ 0.122 µM) | 0.125 (≈ 0.243 µM) | 2 (≈ 3.89 µM) |
| Nc1ccc(OCCCN2CCN(CC(O)(Cn3cncn3)c3ccc(F)cc3F)CC2)cc1 (racemic) | 4 (≈ 8.46 µM) | Active | 0.25 (≈ 0.529 µM) | 4 (≈ 8.46 µM) | 1 (≈ 2.12 µM) | 16 (≈ 33.9 µM) | 0.25 (≈ 0.529 µM) | 64 (≈ 135 µM) |
| OC(CN1CCN(CCCOc2ccc(Br)cc2)CC1)(Cn1cncn1)c1ccc(F)cc1F (racemic) | 0.0625 (≈ 0.117 µM) | Active | 0.0156 (≈ 0.0291 µM) | 0.25 (≈ 0.466 µM) | 0.0156 (≈ 0.0291 µM) | 0.25 (≈ 0.466 µM) | 0.25 (≈ 0.466 µM) | 1 (≈ 1.86 µM) |
| O=[N+]([O-])c1ccc(OCCCN2CCN(CC(O)(Cn3cncn3)c3ccc(F)cc3F)CC2)cc1 (racemic) | 0.0625 (≈ 0.124 µM) | Active | 0.0625 (≈ 0.124 µM) | 0.25 (≈ 0.497 µM) | 0.0625 (≈ 0.124 µM) | 1 (≈ 1.99 µM) | 0.125 (≈ 0.249 µM) | 32 (≈ 63.7 µM) |
| OC(CN1CCN(CCCOc2ccccc2Cl)CC1)(Cn1cncn1)c1ccc(F)cc1F (racemic) | 0.25 (≈ 0.508 µM) | Active | 0.0625 (≈ 0.127 µM) | 1 (≈ 2.03 µM) | 0.0625 (≈ 0.127 µM) | 1 (≈ 2.03 µM) | 16 (≈ 32.5 µM) | 32 (≈ 65 µM) |
| OC(CN1CCN(CCCOc2ccc(OCc3ccccc3)cc2)CC1)(Cn1cncn1)c1ccc(F)cc1F (racemic) | 0.0625 (≈ 0.111 µM) | Active | 0.0625 (≈ 0.111 µM) | 0.25 (≈ 0.444 µM) | 0.0625 (≈ 0.111 µM) | 0.0625 (≈ 0.111 µM) | 32 (≈ 56.8 µM) | 2 (≈ 3.55 µM) |
| Cc1cccc(OCCCN2CCN(CC(O)(Cn3cncn3)c3ccc(F)cc3F)CC2)c1 (racemic) | 0.25 (≈ 0.53 µM) | Active | 0.0156 (≈ 0.0331 µM) | 1 (≈ 2.12 µM) | 0.0625 (≈ 0.133 µM) | 1 (≈ 2.12 µM) | 0.125 (≈ 0.265 µM) | 16 (≈ 33.9 µM) |
| O=[N+]([O-])c1ccccc1OCCCN1CCN(CC(O)(Cn2cncn2)c2ccc(F)cc2F)CC1 (racemic) | 1 (≈ 1.99 µM) | Active | 0.25 (≈ 0.497 µM) | 4 (≈ 7.96 µM) | 0.25 (≈ 0.497 µM) | 4 (≈ 7.96 µM) | 2 (≈ 3.98 µM) | 64 (≈ 127 µM) |
| OC(CN1CCN(CCCOc2ccc(Cl)cc2)CC1)(Cn1cncn1)c1ccc(F)cc1F (racemic) | 0.0156 (≈ 0.0317 µM) | Active | 0.0156 (≈ 0.0317 µM) | 0.25 (≈ 0.508 µM) | 0.0156 (≈ 0.0317 µM) | 0.25 (≈ 0.508 µM) | 0.125 (≈ 0.254 µM) | 4 (≈ 8.13 µM) |
| Cc1ccccc1OCCCN1CCN(CC(O)(Cn2cncn2)c2ccc(F)cc2F)CC1 (racemic) | 0.25 (≈ 0.53 µM) | Active | 0.0625 (≈ 0.133 µM) | 1 (≈ 2.12 µM) | 0.0625 (≈ 0.133 µM) | 1 (≈ 2.12 µM) | 0.125 (≈ 0.265 µM) | 32 (≈ 67.9 µM) |
| OC(CN1CCN(CCCOc2ccc(F)cc2)CC1)(Cn1cncn1)c1ccc(F)cc1F (racemic) | 0.25 (≈ 0.526 µM) | Active | 0.0156 (≈ 0.0328 µM) | 1 (≈ 2.1 µM) | 0.0625 (≈ 0.131 µM) | 1 (≈ 2.1 µM) | 32 (≈ 67.3 µM) | 32 (≈ 67.3 µM) |
| Cc1ccc(OCCCN2CCN(CC(O)(Cn3cncn3)c3ccc(F)cc3F)CC2)cc1 (racemic) | 0.0625 (≈ 0.133 µM) | Active | 0.0156 (≈ 0.0331 µM) | 0.25 (≈ 0.53 µM) | 0.0625 (≈ 0.133 µM) | 0.25 (≈ 0.53 µM) | 0.12 (≈ 0.254 µM) | 8 (≈ 17 µM) |
| OC(CN1CCN(CCCOc2ccccc2Br)CC1)(Cn1cncn1)c1ccc(F)cc1F (racemic) | 0.25 (≈ 0.466 µM) | Active | 0.0625 (≈ 0.117 µM) | 1 (≈ 1.86 µM) | 0.0156 (≈ 0.0291 µM) | 1 (≈ 1.86 µM) | 8 (≈ 14.9 µM) | 16 (≈ 29.8 µM) |
| OC(CN1CCN(CCCCOc2ccccc2)CC1)(Cn1cncn1)c1ccc(F)cc1F (racemic) | 1 (≈ 2.12 µM) | Active | 0.25 (≈ 0.53 µM) | 1 (≈ 2.12 µM) | 0.25 (≈ 0.53 µM) | 4 (≈ 8.48 µM) | 32 (≈ 67.9 µM) | 8 (≈ 17 µM) |
